# Test results published in ChEMBL document CHEMBL1126990, “Design and synthesis of 18F-labeled neurotoxic analogs of MPTP” (J Med Chem, 1993).
# What was measured:
# Mus musculus [1] = species: Mus musculus; test: Biodistribution of [18F]-radiolabeled compound in the mouse spleen after 30 minutes (average uptake in (%injected dose)/(% body weight); assay type: ADME, organism-based; conditions: in vivo, 0.5 h
# How it was run: (§1)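 Adult male C57 Black mice (about 20 g), anesthetized with 1 mg sodium pentobarbital ip, given 0.1 mL (~0.05 mCi) tracer via tail vein. Killed by cervical dislocation at set times (5–90 min). Organs sampled, counted, weighed. Injected dose measured against weighed standards, minus residual tail activity. %id/g multiplied by body weight gives normalized uptake. Mean ± SD, N = 3 (N = 2 at 5 min).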
# Mus musculus [2] = species: Mus musculus; test: Biodistribution of [18F]-radiolabeled compound in the mouse heart after 90 minutes (average uptake in (%injected dose)/(% body weight); assay type: ADME, organism-based; conditions: in vivo, 1.5 h; how it was run: as §1
# Mus musculus [3] = species: Mus musculus; test: Biodistribution of [18F]-radiolabeled compound in the mouse bone after 60 minutes (average uptake in (%injected dose)/(% body weight); assay type: ADME, organism-based, Bone element; conditions: in vivo, 1 h; how it was run: as §1
# Mus musculus [4] = species: Mus musculus; test: Biodistribution of [18F]-radiolabeled compound in the mouse muscle after 15 minutes (average uptake in (%injected dose)/(% body weight); assay type: ADME, organism-based, Muscle tissue; conditions: in vivo, 0.25 h; how it was run: as §1
# Mus musculus [5] = species: Mus musculus; test: Biodistribution of [18F]-radiolabeled compound in the mouse intestine after 5 minutes (average uptake in (%injected dose)/(% body weight); assay type: ADME, organism-based; conditions: in vivo; how it was run: as §1
# Mus musculus [6] = species: Mus musculus; test: Biodistribution of [18F]-radiolabeled compound in the mouse heart after 5 minutes (average uptake in (%injected dose)/(% body weight); assay type: ADME, organism-based; conditions: in vivo; how it was run: as §1
# [7] = Ratio between Vmax and Km; assay type: ADME
# How it was run: (§2)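 Rat liver MAO (crude P2 mitochondrial fraction from adult male Wistar rats, in pH 7.4 phosphate buffer) incubated with substrate at 30 μM to 5 mM; colorimetric detection of H2O2 formed. Blanks contained 0.1 mM pargyline. Vmax and Km from linear regression of Lineweaver-Burk plots; means ± SE of n separate experiments; ANOVA with post-hoc Scheffe test.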
# Mus musculus [8] = species: Mus musculus; test: Biodistribution of [18F]-radiolabeled compound in the mouse muscle after 5 minutes (average uptake in (%injected dose)/(% body weight); assay type: ADME, organism-based, Muscle tissue; conditions: in vivo; how it was run: as §1
# Mus musculus [9] = species: Mus musculus; test: Biodistribution of [18F]-radiolabeled compound in the mouse blood after 30 minutes (average uptake in (%injected dose)/(% body weight); assay type: ADME, organism-based; conditions: in vivo, 0.5 h; how it was run: as §1
# Mus musculus [10] = species: Mus musculus; test: Biodistribution of [18F]-radiolabeled compound in the mouse kidney after 60 minutes (average uptake in (%injected dose)/(% body weight); assay type: ADME, organism-based; conditions: in vivo, 1 h; how it was run: as §1
# Mus musculus [11] = species: Mus musculus; test: Biodistribution of [18F]-radiolabeled compound in the mouse bone after 90 minutes (average uptake in (%injected dose)/(% body weight); assay type: ADME, organism-based, Bone element; conditions: in vivo, 1.5 h; how it was run: as §1
# Mus musculus [12] = species: Mus musculus; test: Biodistribution of [18F]-radiolabeled compound in the mouse bone after 5 minutes (average uptake in (%injected dose)/(% body weight); assay type: ADME, organism-based, Bone element; conditions: in vivo; how it was run: as §1
# Mus musculus [13] = species: Mus musculus; test: Biodistribution of [18F]-radiolabeled compound in the mouse bone after 30 minutes (average uptake in (%injected dose)/(% body weight); assay type: ADME, organism-based, Bone element; conditions: in vivo, 0.5 h; how it was run: as §1
# Mus musculus [14] = species: Mus musculus; test: Biodistribution of [18F]-radiolabeled compound in the mouse blood after 60 minutes (average uptake in (%injected dose)/(% body weight); assay type: ADME, organism-based; conditions: in vivo, 1 h; how it was run: as §1
# Mus musculus [15] = species: Mus musculus; test: Biodistribution of [18F]-radiolabeled compound in the mouse intestine after 15 minutes (average uptake in (%injected dose)/(% body weight); assay type: ADME, organism-based; conditions: in vivo, 0.25 h; how it was run: as §1
# Mus musculus [16] = species: Mus musculus; test: Biodistribution of [18F]-radiolabeled compound in the mouse kidney after 90 minutes (average uptake in (%injected dose)/(% body weight); assay type: ADME, organism-based; conditions: in vivo, 1.5 h; how it was run: as §1
# [17] = separate experiments, n=4); assay type: ADME; how it was run: as §2
# Mus musculus [18] = species: Mus musculus; test: Biodistribution of [18F]-radiolabeled compoundP in the mouse spleen after 15 minutes (average uptake in (%injected dose)/(% body weight); assay type: ADME, organism-based; conditions: in vivo, 0.25 h; how it was run: as §1
# Mus musculus [19] = species: Mus musculus; test: Biodistribution of [18F]-radiolabeled compound in the mouse liver after 60 minutes (average uptake in (%injected dose)/(% body weight); assay type: ADME, organism-based; conditions: in vivo, 1 h; how it was run: as §1
# Mus musculus [20] = species: Mus musculus; test: Biodistribution of [18F]-radiolabeled compound in the mouse heart after 30 minutes (average uptake in (%injected dose)/(% body weight); assay type: ADME, organism-based; conditions: in vivo, 0.5 h; how it was run: as §1
# Rattus norvegicus = species: Rattus norvegicus; test: Maximal rate (Vmax) for oxidation by rat liver MAO (results are means of number of separate experiments, n=4) (*p<0.01); assay type: ADME; how it was run: as §2
# Mus musculus [21] = species: Mus musculus; test: Biodistribution of [18F]-radiolabeled compound in the mouse heart after 15 minutes (average uptake in (%injected dose)/(% body weight); assay type: ADME, organism-based; conditions: in vivo, 0.25 h; how it was run: as §1
# Mus musculus [22] = species: Mus musculus; test: Biodistribution of [18F]-radiolabeled compound in the mouse muscle after 90 minutes (average uptake in (%injected dose)/(% body weight); assay type: ADME, organism-based, Muscle tissue; conditions: in vivo, 1.5 h; how it was run: as §1
# Mus musculus [23] = species: Mus musculus; test: Biodistribution of [18F]-radiolabeled compound in the mouse brain after 5 minutes (average uptake in (%injected dose)/(% body weight); assay type: ADME, organism-based; conditions: in vivo; how it was run: as §1
# Mus musculus [24] = species: Mus musculus; test: Biodistribution of [18F]-radiolabeled compound in the mouse muscle after 30 minutes (average uptake in (%injected dose)/(% body weight); assay type: ADME, organism-based, Muscle tissue; conditions: in vivo, 0.5 h; how it was run: as §1
# Mus musculus [25] = species: Mus musculus; test: Biodistribution of [18F]-radiolabeled compound in the mouse brain after 60 minutes (average uptake in (%injected dose)/(% body weight); assay type: ADME, organism-based; conditions: in vivo, 1 h; how it was run: as §1
# Mus musculus [26] = species: Mus musculus; test: Biodistribution of [18F]-radiolabeled compound in the mouse blood after 90 minutes (average uptake in (%injected dose)/(% body weight); assay type: ADME, organism-based; conditions: in vivo, 1.5 h; how it was run: as §1
smiles,measurement,setting,value
CN1CC=C(c2ccccc2CF)CC1,Time,Mus musculus [1],1.04 min
same,Time,Mus musculus [2],1.84 min
same,Time,Mus musculus [3],2.22 min
same,Time,Mus musculus [4],0.54 min
same,Time,Mus musculus [5],1.36 min
same,Time,Mus musculus [6],2.54 min
same,Ratio,[7],3.83
same,Time,Mus musculus [8],0.61 min
same,Time,Mus musculus [9],0.4 min
same,Time,Mus musculus [10],0.94 min
same,Time,Mus musculus [11],3.32 min
same,Time,Mus musculus [12],0.87 min
same,Time,Mus musculus [13],1.91 min
same,Time,Mus musculus [14],0.31 min
same,Time,Mus musculus [15],1.99 min
same,Time,Mus musculus [16],0.72 min
same,Km,[17],159 µM
same,Time,Mus musculus [18],1.33 min
same,Time,Mus musculus [19],0.72 min
same,Time,Mus musculus [20],2.03 min
same,Vmax,Rattus norvegicus,609 nM hr-1 (mg of protein)-1
same,Time,Mus musculus [21],2.41 min
same,Time,Mus musculus [22],0.24 min
same,Time,Mus musculus [23],1.48 min
same,Time,Mus musculus [24],0.43 min
same,Time,Mus musculus [25],0.65 min
same,Time,Mus musculus [26],0.25 min
